The test system of one series is WI-38 VA13. Description: Cytotoxicity against human VA13 cells. Format: functional, cell-based.
A further series has as its system WI-38. Description: Cytotoxicity against human WI38 cells. Format: functional, cell-based.
The subject of series [1] is A549. In words: Cytotoxicity against human A549 cells after 24 hrs by MTT method. The series is classed as cell-based. To be noted: A549, 24 h. In a few lines:
(§1)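 A549 cells were exposed to serial dilutions for 24 h and viability was read by MTT, in triplicate cultures. Viability (%) = (experimental − background absorbance)/(control − background absorbance) × 100, and IC50 was derived from it.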
In general terms: Tetrazolium dyes change colour on reduction, which living cells bring about.

The nature of series [2]: Cytotoxicity against human Hep G2 cells. The series is classed as functional, cell-based. The note with it: HepG2.
Series [3] deals with A549. Description: Inhibition of ICAM1 induction in human A549 cells pretreated for 1 hr in presence of IL1alpha for 6 hrs. The series is classed as functional, cell-based.
For series [4], the system named is A549. Description: Inhibition of ICAM1 induction in human A549 cells pretreated for 1 hr in presence of TNFalpha for 6 hrs. The series is classed as functional, cell-based.
The test system of series [5] is A549. Description: Cytotoxicity against human A549 cells at <100 uM after 24 hrs by MTT method. Format: cell-based. To be noted: a549, 24 h. In a few lines: as §1
Series [6] relates to A549. In words: Inhibition of ICAM1 induction in human A549 cells <100 uM pretreated for 1 hr at in presence of IL1alpha for 6 hrs. Format: functional, cell-based.
Series [7] has as its system A549. In words: Inhibition of ICAM1 induction in human A549 cells at <100 uM pretreated for 1 hr in presence of TNFalpha for 6 hrs. Format: functional, cell-based.
The test system of series [8] is A549. Description: Inhibition of ICAM1 induction in human A549 cells in presence of IL1alpha. The series is classed as functional, cell-based.

Consider ten compounds from ChEMBL document CHEMBL1158076, “Bioactive guaianolides from siyekucai (Ixeris chinensis)” (J Nat Prod, 2006).

Counter-ions that a name gives are not always drawn. Active and inactive are the calls of the source. The calls are words filed in the database; no cut-off is given here.

For `C=C1C(=O)O[C@@H]2[C@H]3[C@H](C)C(=O)C[C@H]3[C@](C)(O)CC[C@@H]12`, the IC50 – broadly, the concentration needed to halve the response being measured – in the series with WI-38 VA13 was 27 µM; in the series on WI-38, 25 µM; with A549 [1], > 100 µM; in series [2], 22 µM; with A549 [3], 16.4 µM; with A549 [4] it was 16.8 µM.
As to `C=C1[C@@H]2[C@H]3OC(=O)C(=C)[C@@H]3CC[C@@](C)(O)[C@@H]2C[C@@H]1O[C@@H]1O[C@H](COC(=O)Cc2ccc(O)cc2)[C@@H](O)[C@H](O)[C@H]1OC(=O)Cc1ccc(O)cc1` [CHINENSIOLIDE E], the IC50 with WI-38 VA13 was 0.72 µM; in the series on WI-38 it was 23 µM; in the series with A549 [1], > 100 µM; in series [2], 140 µM; with A549 [3], > 100 µM; in the series with A549 [4], > 100 µM. In addition, in the series with A549 [5], the Activity result is listed as “Non-toxic”. The result in the series with A549 [6] and in the series on A549 [7] was inactive.
Consider `CC1=C2[C@H]3OC(=O)[C@@H](C)[C@@H]3CC[C@@](C)(O)[C@@H]2CC1=O`, for which the IC50 in the series with WI-38 VA13 is 130 µM; with WI-38, 25 µM; with A549 [1] it was > 100 µM; in series [2] it was 230 µM; with A549 [3], > 100 µM; with A549 [4] it was > 100 µM. In addition, the Activity entry in the series on A549 [5] is “Non-toxic”. In addition, the outcome with A549 [6] and in the series on A549 [7] was inactive.
Consider `C=C1C(=O)C[C@@H]2[C@H]1[C@H]1OC(=O)C(=C)[C@@H]1CC[C@@]2(C)O`, for which the IC50 with A549 [1] is 64.9 µM; in the series on A549 [3], 10.9 µM; in the series with A549 [4] it was 11.4 µM.
`COc1cccc2c1C(=O)c1c(O)c3c(c(O)c1C2=O)C[C@@](O)(C(=O)CO)C[C@@H]3O[C@H]1C[C@H](N)[C@H](O)[C@H](C)O1` [DOXORUBICIN HYDROCHLORIDE]: the IC50 with WI-38 VA13 turned out to be 0.4 µM; in the series on WI-38, 0.7 µM.
As for `C=C1C(=O)O[C@@H]2[C@H]3C(=C)[C@@H](O[C@@H]4O[C@H](COC(=O)Cc5ccc(O)cc5)[C@@H](O)[C@H](O)[C@H]4O)C[C@H]3C(=C)C[C@@H](OC(=O)Cc3ccc(O)cc3)[C@@H]12` [IXEROCHINOSIDE], the Activity result in the series with A549 [5] is recorded as “Non-toxic”. The half-maximal inhibitory concentration (IC50) in the series with A549 [1], in the series on A549 [3] and with A549 [4] was > 100 µM each time. Also, the result with A549 [6] and with A549 [7] was inactive.
For the compound `C=C1C(=O)O[C@@H]2[C@H]3C(CO)=CC(=O)C3=C(C)CC[C@@H]12`, the IC50 in the series with WI-38 VA13 is 8.5 µM; in the series with WI-38, 2.7 µM; in the series on A549 [1] it was > 100 µM; in series [2] it was 25 µM; in the series with A549 [3] it was 16.1 µM; in the series with A549 [4], 20.1 µM.
In the case of `C[C@@H]1C(=O)O[C@H]2[C@H]1CC[C@@](C)(O)[C@@H]1CC(=O)[C@@H](C)[C@H]21`, the figures for the IC50 (in the series on WI-38 VA13; in the series on WI-38; in [2]) were 160 µM, 32 µM and 230 µM, respectively.
Regarding `CC(=O)O[C@H]1C(=O)[C@@]2(C)[C@H]([C@H](OC(=O)c3ccccc3)[C@]3(O)C[C@H](OC(=O)[C@H](O)[C@@H](NC(=O)c4ccccc4)c4ccccc4)C(C)=C1C3(C)C)[C@]1(OC(C)=O)CO[C@@H]1C[C@@H]2O` [PACLITAXEL], in the series with WI-38, the IC50 turned out to be 0.04 µM.
On to `C=C1C(=O)O[C@@H]2C3=C(C)C(=O)C[C@H]3[C@](C)(O)CC[C@@H]12`, for which the IC50 in the series on A549 [8] was 20.9 µM; in the series with WI-38 VA13, 22 µM; in the series on WI-38, 24 µM; in the series on A549 [1], > 100 µM; in [2], 23 µM.
